From PubChem BioAssay
A selection: hits, their analogues and other compounds. The true share with any hit is near 1.6%.
TLR4 MyD88 comp: inhibitors of human TLR4-MyD88 binding; O00206+Q99836; HeLa CL3-4 TLR4/MyD88 BLA complementation, FRET ratio; inhibition, % at 8.4 µM; 200,000 tested, 0.18% active; AID 861; in the data active = inhibition above about 25%;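 also: 0% = vehicle and 100% = reference inhibitor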
ABHD5-PLIN5 inh: blocks binding of human ABHD5 to perilipin-5; Q00G26+Q8WTS1; Split G. princeps luciferase complementation, luminescence, 4 h; inhibition, % at 4 µM; 360,000 tested, 0.78% active; AID 602281;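 active = inhibition above the mean inhibition across every tested compound plus 3 SD, cut at about 22% in these data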;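 also: 0% = DMSO only wells and the 100% control is not disclosed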
Beta2AR agonist: activates human beta-2 adrenergic receptor causing internalization. Am2.2-beta2AR cells, FAP receptor internalization, flow cytometry. response, % (test concentration not listed). 340,000 tested, 0.43% active. AID 504454;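 active = response above a set limit, near 3 SD of response in nonfluorescent compounds, cut at about 42% in these data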
TLR9-MyD88 inh: inhibitors of human TLR9-MyD88 binding. Q9NR96+Q99836. 340,000 tested, 0.21% active. CHO BLA complementation TLR9-MyD88, CCF4 FRET ratio. inhibition, % at 4.98 µM;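 active = inhibition above the mean over all tested compounds plus 3 SD, cut at about 21% in these data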;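 also: 0% = DMSO only wells and 100% = clavulanate BLA inhibitor control wells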
Dynein cargo inh: blocks dynein driven cargo transport along microtubules | 3617.4 mouse cells, GR-EGFP nuclear translocation imaging; test concentration mostly 20 µM; stimulated with dexamethasone, 1 µM; stronger effect = lower value | z-score, hits read low | 220,000 tested, 0.47% active;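 active = plate z-score of nuclear minus cytoplasmic receptor signal below a set negative limit, without overly bright fluorescence or cell loss, cut at about -3.5 in these data, passing the limit was not always enough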;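 also: z-score of nuclear minus cytoplasmic ring GR-EGFP intensity difference per well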
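Buffer or medium: tetracycline-free induction medium containing charcoal-stripped FBS / Reagent: dexamethasone agonist, 1.0 µM final, for 30 min / Technique: automated 10x imaging of fixed Hoechst-stained cells / Times: induction 48 h, compound 1 h, agonist 30 min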
NOD2 RIPK2 PPI: inhibitors of human NOD2-RIPK2 interaction; O43353; CHO BLA complementation NOD2-RIPK2, CCF4 ratio; inhibition, % at 4.98 µM; 360,000 tested, 0.38% active; AID 624267; in the data active = inhibition above about 21%;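 also: 0% = vehicle only and 100% = reference blocker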
Beta2AR ag CP1: activates human beta-2 adrenergic receptor; AID 540358; 1,100 tested, 25% active; percent response (surface receptor), % at 10 µM; shares compounds with Beta2AR agonist; Am2.2-beta2AR cells, FAP surface receptor, flow cytometry; stronger effect = lower value;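 active = surface receptor percent response at or below 58%, roughly 3 SD from nonfluorescent compounds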
FAP fluor counter: counter-screen for beta-2AR agonists: fluorescence in Am2.2 cells. shares compounds with Beta2AR agonist. FAP fluorogen flow cytometry, fluorescence counterscreen; stronger effect = lower value. calls only at 10 µM. 1,100 tested, under 10 active;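 active = percent response below a set limit in fluorescence channel 1 and below 50% in channel 8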
Active calls of the source: *.

Results for CC(C)(C)OC(=O)N1CC2(CCCCC2)CC1Cc1ccc(C(F)(F)F)cc1 (configuration not stated) ?
ABHD5-PLIN5 inh: -9; TLR9-MyD88 inh: 3; NOD2 RIPK2 PPI: 2; Beta2AR ag CP1: 100; FAP fluor counter: inactive

What do the screens show for `CCOc1cc(-c2c(C)c(C)nc(N)c2C#N)ccc1O`?
TLR4 MyD88 comp: 2; ABHD5-PLIN5 inh: 16; Beta2AR agonist: 9; TLR9-MyD88 inh: -11; Dynein cargo inh: -0.14; NOD2 RIPK2 PPI: 1

How did CC(C)OC(=O)C1OC1(C)c1ccccc1 (configuration not stated) do in these assays?
ABHD5-PLIN5 inh: -3; Beta2AR agonist: -6; TLR9-MyD88 inh: -5; NOD2 RIPK2 PPI: -13

What do the screens show for `Cn1c(=S)c2[nH]c(SCCN3CCCC3)nc2n(C)c1=O`?
ABHD5-PLIN5 inh: 6; Beta2AR agonist: -3; TLR9-MyD88 inh: -8; Dynein cargo inh: 1.1; NOD2 RIPK2 PPI: 8; Beta2AR ag CP1: 115; FAP fluor counter: inactive

How did Cc1cc(C)c(NC(=O)CNC(=O)COC(=O)CNC(=O)c2ccc(Cl)cc2Cl)c(C)c1 do in these assays?
ABHD5-PLIN5 inh: -8; Beta2AR agonist: 2; TLR9-MyD88 inh: -4; NOD2 RIPK2 PPI: -10

What do the screens show for `C=CCn1c(SCc2ccccc2Cl)nnc1-c1sc2nc(C)cc(C)c2c1N`?
ABHD5-PLIN5 inh: -4; Beta2AR agonist: 110*; TLR9-MyD88 inh: -1; Dynein cargo inh: 0.83; NOD2 RIPK2 PPI: 2; Beta2AR ag CP1: 17*; FAP fluor counter: inactive

What do the screens show for `O=C(CCn1c(=O)[nH]c2ccsc2c1=O)N1CCc2ccccc2C1`?
TLR4 MyD88 comp: 5; ABHD5-PLIN5 inh: 3; Beta2AR agonist: -28; TLR9-MyD88 inh: -4; Dynein cargo inh: 0.063; NOD2 RIPK2 PPI: 4; Beta2AR ag CP1: 150; FAP fluor counter: inactive

How did N#Cc1c(-c2ccccc2)cc(-c2ccco2)c(C#N)c1N do in these assays?
TLR4 MyD88 comp: 0; Dynein cargo inh: -0.23

What do the screens show for `O=C(O)C1=CC2C=C(Cl)C=CC2OC1=O` (configuration not stated)?
ABHD5-PLIN5 inh: 1; Beta2AR agonist: 1; TLR9-MyD88 inh: -2; NOD2 RIPK2 PPI: -9

How did CCOC(=O)Cn1nnnc1CN(Cc1ccc(OC)cc1)Cc1cc2cc(CC)ccc2[nH]c1=O do in these assays?
TLR4 MyD88 comp: -8; ABHD5-PLIN5 inh: -11; Beta2AR agonist: 86*; TLR9-MyD88 inh: 3; Dynein cargo inh: -0.97; NOD2 RIPK2 PPI: -3; Beta2AR ag CP1: 103; FAP fluor counter: inactive

How did COCCc1ncc(CN2CCC(C(=O)Nc3ccc(-n4cccn4)cc3)CC2)cn1 do in these assays?
ABHD5-PLIN5 inh: -2; Beta2AR agonist: 50*; TLR9-MyD88 inh: -8; NOD2 RIPK2 PPI: -3; Beta2AR ag CP1: 30*; FAP fluor counter: inactive

What do the screens show for `CCCCn1c(=N)n(CC(O)COc2cccc(C)c2)c2ccccc21` (configuration not stated)?
TLR4 MyD88 comp: 15; ABHD5-PLIN5 inh: 2; Beta2AR agonist: 46*; TLR9-MyD88 inh: 12; Dynein cargo inh: -0.35; NOD2 RIPK2 PPI: 1; Beta2AR ag CP1: 86; FAP fluor counter: inactive

How did COc1ccc(C2=NN(C(=O)c3cccs3)C(c3ccc(OC)cc3)C2)cc1 (configuration not stated) do in these assays?
TLR4 MyD88 comp: -13; ABHD5-PLIN5 inh: -3; Beta2AR agonist: 44*; TLR9-MyD88 inh: -5; Dynein cargo inh: -0.34; NOD2 RIPK2 PPI: -2; Beta2AR ag CP1: 43*; FAP fluor counter: inactive

What do the screens show for `Cc1ccc(Sc2ncccc2C(=O)NCC(c2ccc(F)cc2)N2CCOCC2)c(C)c1` (configuration not stated)?
ABHD5-PLIN5 inh: 2; Beta2AR agonist: 47*; TLR9-MyD88 inh: 1; NOD2 RIPK2 PPI: 8; Beta2AR ag CP1: 97; FAP fluor counter: inactive

Results for Nc1ncnc(Sc2ccccc2)c1[N+](=O)[O-] ?
TLR4 MyD88 comp: -14; ABHD5-PLIN5 inh: 5; Beta2AR agonist: 0; TLR9-MyD88 inh: 6; Dynein cargo inh: -0.84; NOD2 RIPK2 PPI: 2

What do the screens show for `O=C1CC(c2cc(Br)ccc2F)c2cc3c(cc2N1)CCC3` (configuration not stated)?
TLR4 MyD88 comp: 22; ABHD5-PLIN5 inh: 5; Beta2AR agonist: 56*; TLR9-MyD88 inh: 10; Dynein cargo inh: -0.61; NOD2 RIPK2 PPI: 7; Beta2AR ag CP1: 95; FAP fluor counter: inactive

What do the screens show for `O=C(NNc1c2ccccc2nc2ccccc12)c1ccccc1Cl`?
ABHD5-PLIN5 inh: -1; Beta2AR agonist: -10; TLR9-MyD88 inh: -16; NOD2 RIPK2 PPI: -15

How did Cc1noc(NS(=O)(=O)c2ccc(NC(=O)C34CC5CC(C3)CC(n3cnc(Cl)n3)(C5)C4)cc2)c1C do in these assays?
TLR4 MyD88 comp: 10; ABHD5-PLIN5 inh: -2; Beta2AR agonist: 74*; TLR9-MyD88 inh: 13; Dynein cargo inh: 0.39; NOD2 RIPK2 PPI: -2; Beta2AR ag CP1: 84; FAP fluor counter: inactive

How did COC(=O)c1ccc(C(=O)OC)c(NC(=O)CSc2cccc[n+]2[O-])c1 do in these assays?
TLR4 MyD88 comp: 3; ABHD5-PLIN5 inh: -2; Beta2AR agonist: 4; TLR9-MyD88 inh: 6; Dynein cargo inh: -0.13; NOD2 RIPK2 PPI: -15; Beta2AR ag CP1: 102; FAP fluor counter: inactive

Results for O=C1C(Cl)=C(N2CCC(C(=O)O)CC2)C(=O)c2ccccc21 ?
ABHD5-PLIN5 inh: -22; Beta2AR agonist: 7; TLR9-MyD88 inh: 5; Dynein cargo inh: -0.9; NOD2 RIPK2 PPI: -6

How did CCc1ccc(C(=O)N2CCN(c3ccc(NC(=O)c4ccco4)cc3)CC2)cc1 do in these assays?
ABHD5-PLIN5 inh: 4; Beta2AR agonist: -12; TLR9-MyD88 inh: -12; NOD2 RIPK2 PPI: -9; Beta2AR ag CP1: 122; FAP fluor counter: inactive

What do the screens show for `COc1ccc([C@H]2C[C@@H](O)[C@H](n3cc(C4CC4)nn3)CN2Cc2cccs2)cc1`?
ABHD5-PLIN5 inh: 4; TLR9-MyD88 inh: -14; NOD2 RIPK2 PPI: 1

Results for NC(=O)CC(NC(=O)c1ccc(Br)cc1)c1ccc(N2CCN(c3ccccn3)CC2)c([N+](=O)[O-])c1 (configuration not stated) ?
ABHD5-PLIN5 inh: -4; Beta2AR agonist: 98*; TLR9-MyD88 inh: -4; Dynein cargo inh: -0.15; NOD2 RIPK2 PPI: 3; Beta2AR ag CP1: 14*; FAP fluor counter: inactive

Results for CCOC(=O)C1(C)C=C(Nc2ccc(O)cc2)C(=O)N1c1ccc(O)cc1 (configuration not stated) ?
TLR4 MyD88 comp: 4; ABHD5-PLIN5 inh: -5; Beta2AR agonist: 52*; TLR9-MyD88 inh: 14; Dynein cargo inh: -0.21; NOD2 RIPK2 PPI: -7; Beta2AR ag CP1: 28*; FAP fluor counter: inactive

How did COc1ccc(C(=O)/C=C/c2ccc(OC(=O)c3cc(OC)c(OC)c(OC)c3)cc2)cc1 do in these assays?
TLR4 MyD88 comp: 4; ABHD5-PLIN5 inh: 3; Beta2AR agonist: 21; TLR9-MyD88 inh: -7; Dynein cargo inh: -0.43; NOD2 RIPK2 PPI: -11
